Measurements taken from paper PMC8792322 (European journal of medicinal chemistry, 2021).
Blank lines part the entries; values can stand above or below the compound they belong to.

How the values were obtained:
[1] = system: PI3Kα, PI3Kβ, PI3Kγ, PI3Kδ; conditions: compared to ZSTK474; cited from earlier work
PI3Kγ = PI3Kγ (Homo sapiens, UniProt P48736); test: PI3Kγ lipid kinase inhibition, Adapta TR-FRET assay; assay type: biochemical; conditions: in comparison to ZSTK474
PI3Kδ = PI3Kδ (Homo sapiens, UniProt O00329); test: PI3Kδ lipid kinase inhibition, Adapta TR-FRET assay; assay type: biochemical; conditions: in comparison to ZSTK474
PI3Kβ = PI3Kβ (Homo sapiens, UniProt P42338); test: PI3Kβ lipid kinase inhibition, Adapta TR-FRET assay; assay type: biochemical; conditions: in comparison to ZSTK474
[2] = system: PI3Kα, PI3Kβ, PI3Kγ, PI3Kδ; test: PI3K isoform inhibition, statements spanning several isoforms; assay type: biochemical, human; conditions: compared to 6b
In short: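 Purified human PI3Kα, β, γ and δ enzymes tested in a fluorescence-based Adapta TR-FRET lipid kinase assay, run as a contract service. Inhibitor range 0.1 nM – 10 μM. Data are the average of three experiments, each in duplicate, as mean ± SEM.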

JAK2V617F MF mouse model = test: Therapy study in JAK2V617F myelofibrosis mouse model; assay type: in vivo; conditions: 325 mg/kg daily p.o., 4 days
In short: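 JAK2V617F fl/− × Mx1-Cre donor bone marrow mixed with WT C57BL/6 marrow (1:9, WT:mutant). Five million cells transplanted into lethally irradiated C57BL/6 females, with polyI:C given twice 2 weeks after transplant. Spleen volume by 7T MRI (2D multi-slice FLASH, TR/TE 600/8 ms, 40 slices of 0.4 mm) at days 0 and 4, summing pixel areas × slice thickness. Spleens weighed after 5 days of treatment. n=5 vehicle, n=4 treated; mean ± s.d.; Welch's t-test.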

[3] = system: phosphorylation of ERK1/2 (T202/Y204); test: Western blot quantification of pERK1/2 in tumor-derived cell lines; assay type: cell-based; conditions: Homo sapiens, 0.5 h, read-out: inhibition of pERK phosphorylation
In short: (§1)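 A375 and D54 cells (DMEM, 10% FBS) and SET-2 cells (RPMI, 20% FBS) treated 30 min with 10 μM test compound. PDGF 50 ng/ml added for A375 and D54 only. Cells lysed 20 min on ice in RIPA with protease/phosphatase inhibitors, then SDS-PAGE/PVDF blots probed for pAKT S473, pERK1/2 T202/Y204, total AKT and total ERK1/2, with chemiluminescent detection. Background-subtracted phospho densities normalised to total protein, relative to control. Three experiments; mean ± SEM.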

[4] = system: phosphorylation of AKT (S473); test: Western blot quantification of pAKT in tumor-derived cell lines; assay type: cell-based; conditions: Homo sapiens, 0.5 h, read-out: inhibition of pAKT phosphorylation
In short: as §1

[5] = In vivo tissue levels and metabolic profile by LC-MS/MS; design: species or system mouse; conditions: mice, oral 325 mg/kg, approximately 4 h
In short: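 Mice (n=4 per compound) dosed orally at 325 mg/kg; blood, spleen and bone marrow taken about 4 h later. Tissue extracted by shaking or bead homogenisation and spun at 10,000 × g. Analysed by C18 UPLC (0.1% formic acid water/acetonitrile, 0.6 mL/min) with MRM LC-MS/MS. Internal-standard calibration used 1/X weighting over 0.02–160 ng/mL. Synthesized metabolite standards confirmed identities; levels given as ng/g.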

[6] = system: A375 melanoma, D54 glioblastoma and SET-2 leukemia tumor cell lines; test: CellTiter-Fluor cell viability assay; assay type: cell-based; conditions: Homo sapiens, 72 h, read-out: anti-proliferative activity IC50
In short: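 Human A375, D54 (DMEM or RPMI, 10% FBS) and SET-2 (20% FBS) cells at 37 °C, 5% CO2; 500–1,000 cells/well seeded and left 24 h, then test compound added at 0.1–20 μM final for 72 h. Read by CellTiter-Fluor fluorescence, with a reference PI3K inhibitor as positive control. Three experiments in duplicate wells; IC50 from curve fit, mean ± SEM.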

[7] = system: phosphorylated ERK1/2 and AKT in spleens of JAK2V617F MF mice; test: pAKT and pERK1/2 in spleens of treated MF mice; assay type: in vivo, mouse; conditions: 325 mg/kg daily p.o., 5 days, vs vehicle
In short: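 JAK2V617F myelofibrosis mice received test compound orally for 5 days, and spleens were taken after sacrifice. For blots, tissue was homogenised in RIPA and 30 μg protein (by BCA) run by SDS-PAGE. Blots were probed for pERK1/2 and pAKT with β-actin as loading control, 2 animals per group. Flow cytometry: isolated cells stained intracellularly with APC anti-pERK1/2 (pT202/pY204) and anti-pAKT (pS473); mean fluorescence intensity reported.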

Chain of PI3Kβ (P42338 whole entry, canonical isoform): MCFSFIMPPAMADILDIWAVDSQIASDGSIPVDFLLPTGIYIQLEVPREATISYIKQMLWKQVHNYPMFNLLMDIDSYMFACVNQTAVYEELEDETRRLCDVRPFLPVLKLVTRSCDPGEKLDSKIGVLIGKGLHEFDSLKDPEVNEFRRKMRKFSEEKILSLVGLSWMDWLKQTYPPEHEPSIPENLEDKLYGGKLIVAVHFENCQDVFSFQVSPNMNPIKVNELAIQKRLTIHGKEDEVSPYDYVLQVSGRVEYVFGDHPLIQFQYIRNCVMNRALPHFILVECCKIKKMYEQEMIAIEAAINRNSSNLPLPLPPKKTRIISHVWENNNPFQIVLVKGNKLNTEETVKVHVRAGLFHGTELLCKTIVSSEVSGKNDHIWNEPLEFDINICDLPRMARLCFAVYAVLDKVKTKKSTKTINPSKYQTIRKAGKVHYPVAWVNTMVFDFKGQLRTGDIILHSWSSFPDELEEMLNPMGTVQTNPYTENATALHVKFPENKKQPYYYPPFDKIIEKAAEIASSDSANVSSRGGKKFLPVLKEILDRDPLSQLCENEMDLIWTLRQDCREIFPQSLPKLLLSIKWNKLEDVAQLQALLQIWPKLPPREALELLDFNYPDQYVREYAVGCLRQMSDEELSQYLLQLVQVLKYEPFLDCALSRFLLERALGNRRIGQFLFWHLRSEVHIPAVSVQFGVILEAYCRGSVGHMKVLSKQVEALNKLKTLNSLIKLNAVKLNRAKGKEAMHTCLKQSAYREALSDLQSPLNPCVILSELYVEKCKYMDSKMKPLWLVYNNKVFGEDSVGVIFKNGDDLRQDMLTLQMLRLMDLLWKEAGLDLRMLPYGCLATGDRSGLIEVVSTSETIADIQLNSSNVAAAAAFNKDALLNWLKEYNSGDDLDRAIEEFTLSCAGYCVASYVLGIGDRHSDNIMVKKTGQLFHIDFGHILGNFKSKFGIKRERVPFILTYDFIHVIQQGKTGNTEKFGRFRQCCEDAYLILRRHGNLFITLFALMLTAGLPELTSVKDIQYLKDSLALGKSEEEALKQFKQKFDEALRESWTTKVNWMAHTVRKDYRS
Chain of PI3Kβ (P27986 whole entry partner, canonical isoform): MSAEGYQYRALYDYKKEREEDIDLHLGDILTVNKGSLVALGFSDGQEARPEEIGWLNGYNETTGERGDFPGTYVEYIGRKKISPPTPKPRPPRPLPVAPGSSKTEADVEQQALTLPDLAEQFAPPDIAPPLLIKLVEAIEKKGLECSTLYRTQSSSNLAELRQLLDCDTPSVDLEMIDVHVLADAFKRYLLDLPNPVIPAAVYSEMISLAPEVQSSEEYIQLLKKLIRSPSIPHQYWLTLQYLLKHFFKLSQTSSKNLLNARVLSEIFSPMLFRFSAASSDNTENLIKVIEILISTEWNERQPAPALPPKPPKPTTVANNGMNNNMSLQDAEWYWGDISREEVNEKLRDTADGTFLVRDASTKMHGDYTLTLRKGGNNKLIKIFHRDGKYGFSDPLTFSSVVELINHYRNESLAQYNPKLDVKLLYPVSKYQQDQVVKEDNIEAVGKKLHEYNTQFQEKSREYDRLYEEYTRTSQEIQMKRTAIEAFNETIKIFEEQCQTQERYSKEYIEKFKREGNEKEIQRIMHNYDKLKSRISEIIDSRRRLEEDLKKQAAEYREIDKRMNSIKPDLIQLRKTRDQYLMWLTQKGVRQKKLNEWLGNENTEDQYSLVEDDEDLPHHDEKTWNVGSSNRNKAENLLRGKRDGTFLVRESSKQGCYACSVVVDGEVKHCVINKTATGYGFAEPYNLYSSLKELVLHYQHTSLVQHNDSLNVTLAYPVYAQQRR
Chain of PI3Kδ (O00329 whole entry): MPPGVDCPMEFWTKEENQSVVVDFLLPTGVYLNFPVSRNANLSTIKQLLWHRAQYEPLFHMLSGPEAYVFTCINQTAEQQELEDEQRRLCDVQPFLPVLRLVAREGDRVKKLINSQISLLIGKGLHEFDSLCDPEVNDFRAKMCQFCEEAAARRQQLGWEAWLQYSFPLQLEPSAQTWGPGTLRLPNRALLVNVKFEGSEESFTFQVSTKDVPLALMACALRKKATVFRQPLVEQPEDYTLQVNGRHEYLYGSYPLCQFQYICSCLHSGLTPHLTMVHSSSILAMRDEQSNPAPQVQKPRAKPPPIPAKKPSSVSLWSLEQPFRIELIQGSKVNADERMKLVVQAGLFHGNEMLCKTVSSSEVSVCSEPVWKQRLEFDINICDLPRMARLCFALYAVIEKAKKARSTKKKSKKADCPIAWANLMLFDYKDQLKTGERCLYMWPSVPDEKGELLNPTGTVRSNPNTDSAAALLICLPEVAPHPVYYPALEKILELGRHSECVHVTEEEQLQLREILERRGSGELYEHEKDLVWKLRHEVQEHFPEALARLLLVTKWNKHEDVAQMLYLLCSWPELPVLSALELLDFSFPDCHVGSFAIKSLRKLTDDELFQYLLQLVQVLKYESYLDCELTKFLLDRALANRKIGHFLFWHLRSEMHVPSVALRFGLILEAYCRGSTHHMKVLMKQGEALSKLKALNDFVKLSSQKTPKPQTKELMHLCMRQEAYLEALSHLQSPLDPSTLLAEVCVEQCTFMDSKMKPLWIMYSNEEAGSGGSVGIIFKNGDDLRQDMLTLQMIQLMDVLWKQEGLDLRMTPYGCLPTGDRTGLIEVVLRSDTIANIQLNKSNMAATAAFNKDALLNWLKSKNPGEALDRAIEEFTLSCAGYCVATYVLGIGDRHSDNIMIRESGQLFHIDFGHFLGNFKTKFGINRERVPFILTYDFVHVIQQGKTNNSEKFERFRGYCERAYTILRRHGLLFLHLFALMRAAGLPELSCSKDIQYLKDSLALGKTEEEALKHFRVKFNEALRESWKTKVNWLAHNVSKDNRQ
Chain of PI3Kδ (P27986 whole entry partner): as the sequence (P27986 whole entry partner, canonical isoform) above
Chain of PI3Kγ (P48736 whole entry): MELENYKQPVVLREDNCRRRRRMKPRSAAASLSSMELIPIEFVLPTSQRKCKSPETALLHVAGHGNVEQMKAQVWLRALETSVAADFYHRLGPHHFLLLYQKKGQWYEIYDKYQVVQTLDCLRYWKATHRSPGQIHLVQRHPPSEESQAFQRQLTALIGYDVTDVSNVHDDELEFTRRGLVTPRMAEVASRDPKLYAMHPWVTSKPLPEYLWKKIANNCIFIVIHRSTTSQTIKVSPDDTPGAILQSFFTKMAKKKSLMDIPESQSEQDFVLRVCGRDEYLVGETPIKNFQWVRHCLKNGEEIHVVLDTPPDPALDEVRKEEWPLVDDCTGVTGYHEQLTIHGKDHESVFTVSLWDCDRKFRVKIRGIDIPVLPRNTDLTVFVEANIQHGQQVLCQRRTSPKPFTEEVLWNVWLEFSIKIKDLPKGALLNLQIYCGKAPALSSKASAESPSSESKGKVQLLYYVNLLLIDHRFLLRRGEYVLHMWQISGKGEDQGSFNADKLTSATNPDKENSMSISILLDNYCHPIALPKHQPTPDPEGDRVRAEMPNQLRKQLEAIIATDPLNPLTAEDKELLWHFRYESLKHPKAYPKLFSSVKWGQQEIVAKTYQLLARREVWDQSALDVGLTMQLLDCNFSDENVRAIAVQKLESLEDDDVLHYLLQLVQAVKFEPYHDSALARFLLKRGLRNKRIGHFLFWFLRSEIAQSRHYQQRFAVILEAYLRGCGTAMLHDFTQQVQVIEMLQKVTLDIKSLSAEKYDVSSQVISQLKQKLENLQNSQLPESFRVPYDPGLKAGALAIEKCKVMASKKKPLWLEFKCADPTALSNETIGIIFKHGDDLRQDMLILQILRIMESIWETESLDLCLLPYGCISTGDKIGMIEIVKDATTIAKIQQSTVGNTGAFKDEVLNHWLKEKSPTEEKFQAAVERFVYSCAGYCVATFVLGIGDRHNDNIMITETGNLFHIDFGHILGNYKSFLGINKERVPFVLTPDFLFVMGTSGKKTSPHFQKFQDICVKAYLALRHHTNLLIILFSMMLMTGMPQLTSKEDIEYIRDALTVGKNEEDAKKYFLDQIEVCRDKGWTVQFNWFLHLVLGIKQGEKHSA

Compound: FC(F)c1nc2ccccc2n1-c1nc(N2CCNCC2)nc(N2CCOCC2)n1 [Compound 2a]
fold reduction in PI3Kα and PI3Kδ inhibition [1]: 36 fold
fold reduction in PI3Kβ and PI3Kγ inhibition [1]: > 70 fold

fold lowered potency towards PI3Kγ (PI3Kγ): 2.5 fold
fold decrease in PI3Kδ inhibition (PI3Kδ): 2.5 fold
fold decrease in PI3Kβ inhibition (PI3Kβ): 5 fold
Compound: OCCNc1nc(N2CCOCC2)nc(-n2c(C(F)F)nc3ccccc32)n1 [Compound 6a, 2-((4-(2-(difluoromethyl)-1H-benzo[d]imidazol-1-yl)-6-morpholino-1,3,5-triazin-2-yl)amino)ethan-1-ol]

fold decrease in PI3Kδ inhibition (PI3Kδ): 2.5 fold
fold decrease in PI3Kβ inhibition (PI3Kβ): 5 fold
Compound: OCCN(CCO)c1nc(N2CCOCC2)nc(-n2c(C(F)F)nc3ccccc32)n1 [Compound 6b, 2,2’-((4-(2-(difluoromethyl)-1H-benzo[d]imidazol-1-yl)-6-morpholino-1,3,5-triazin-2-yl)azanediyl)bis(ethan-1-ol)]

fold decrease in PI3Kβ inhibition (PI3Kβ): 14 fold
Compound: COCCNc1nc(N2CCOCC2)nc(-n2c(C(F)F)nc3ccccc32)n1 [Compound 6c, 4-(2-(difluoromethyl)-1H-benzo[d]imidazol-1-yl)-N-(2-methoxyethyl)-6-morpholino-1,3,5-triazin-2-amine]

Compound: COCCN(CCO)c1nc(N2CCOCC2)nc(-n2c(C(F)F)nc3ccccc32)n1 [Compound 6d, 2-((4-(2-(difluoromethyl)-1H-benzo[d]imidazol-1-yl)-6-morpholino-1,3,5-triazin-2-yl)(2-methoxyethyl)amino)ethan-1-ol]
fold lower potency towards PI3Kβ and PI3Kγ [2]: 2 fold

in vivo metabolites identified [5]: MV-187 (6a) and PD0316684 and MV4–6
IC50 [6]: 10.7 to 17.3 µM
Compound: O=C(NOCCOCCOCCOCCNc1nc(N2CCOCC2)nc(-n2c(C(F)F)nc3ccccc32)n1)c1ccc(F)c(F)c1Nc1ccc(I)cc1F [Compound 6r, N-(2-(2-(2-(2-((4-(2-(difluoromethyl)-1H-benzo[d]imidazol-1-yl)-6-morpholino-1,3,5-triazin-2-yl)amino)ethoxy)ethoxy)ethoxy)ethoxy)-3,4-difluoro-2-((2-fluoro-4-iodophenyl)amino)benzamide]
spleen volume by MRI compared with vehicle (JAK2V617F MF mouse model): significantly reduced
inhibition at 10 µM [3]: 66 to 85%
inhibition at 10 µM [4]: 22 to 29%
phosphorylated ERK1/2 and AKT levels in spleen [7]: significantly reduced

IC50 [6]: 7 to 9.9 µM
Compound: O=C(NOCCOCCOCCOCCN(CCO)c1nc(N2CCOCC2)nc(-n2c(C(F)F)nc3ccccc32)n1)c1ccc(F)c(F)c1Nc1ccc(I)cc1F [Compound 6s, N-((3-(4-(2-(difluoromethyl)-1H-benzo[d]imidazol-1-yl)-6-morpholino-1,3,5-triazin-2-yl)-1-hydroxy-6,9,12-trioxa-3-azatetradecan-14-yl)oxy)-3,4-difluoro-2-((2-fluoro-4-iodophenyl)amino)benzamide]
spleen volume by MRI compared with vehicle (JAK2V617F MF mouse model): significantly reduced
inhibition at 10 µM [3]: 87 to 96%
inhibition at 10 µM [4]: 55 to 71%
in vivo metabolites identified [5]: MV5–46 (6o), which is then further metabolized to MV5–32 (6b) and MV4–187 (6a)
phosphorylated ERK1/2 and AKT levels in spleen [7]: significantly reduced
